# Laboratory results as given in ChEMBL document CHEMBL2021837, “A novel series of l-2-benzyloxycarbonylamino-8-(2-pyridyl)-disulfidyloctanoic acid derivatives as histone deacetylase inhibitors: design, synthesis and molecular modeling study” (Eur J Med Chem, 2012).
# pIC50: −log10 of the molar value.
# Tests used:
# [1] = target: Histone deacetylase 1 (Homo sapiens, UniProt Q13547); test: Inhibition of human HDAC1 in presence of dithiothreitol by HDAC fluorescent assay
# [2] = target: Histone deacetylase 2 (Homo sapiens, UniProt Q92769); test: Inhibition of HDAC2 in human HeLa cell nuclear extracts in presence of dithiothreitol by HDAC fluorescent assay
# [3] = test system: MCF7; test: Antiproliferative activity against human MCF7 cells after 48 hrs by MTT assay; assay type: functional, cell-based; settings: MCF7, 48 h
# In short: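 MCF-7 cells were grown in DMEM with 10% fetal bovine serum at 37 °C under 5% CO₂, then plated and incubated overnight. Compounds were added as 10-fold serial dilutions. MTT (0.5 mg/mL in serum-free medium) was added for 4 h, formazan was dissolved in DMSO, and absorbance was read at 570 nm. IC₅₀ was determined in triplicate, with at least three repeat experiments.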
# Sequence of Histone deacetylase 2 (Q92769 whole entry): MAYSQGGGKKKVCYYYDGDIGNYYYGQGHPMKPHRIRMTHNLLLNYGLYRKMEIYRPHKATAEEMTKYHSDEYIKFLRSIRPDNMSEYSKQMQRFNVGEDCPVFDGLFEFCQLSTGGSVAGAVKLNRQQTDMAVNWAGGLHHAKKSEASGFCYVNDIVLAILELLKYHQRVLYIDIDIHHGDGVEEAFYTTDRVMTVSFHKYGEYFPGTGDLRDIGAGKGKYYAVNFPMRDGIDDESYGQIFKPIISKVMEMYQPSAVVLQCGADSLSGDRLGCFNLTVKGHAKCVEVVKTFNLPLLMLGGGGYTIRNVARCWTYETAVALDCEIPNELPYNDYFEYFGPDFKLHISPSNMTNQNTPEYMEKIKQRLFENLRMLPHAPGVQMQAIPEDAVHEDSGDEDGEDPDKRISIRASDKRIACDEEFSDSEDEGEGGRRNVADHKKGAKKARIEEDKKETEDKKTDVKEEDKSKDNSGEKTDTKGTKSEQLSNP
# Sequence of Histone deacetylase 1 (Q13547 whole entry): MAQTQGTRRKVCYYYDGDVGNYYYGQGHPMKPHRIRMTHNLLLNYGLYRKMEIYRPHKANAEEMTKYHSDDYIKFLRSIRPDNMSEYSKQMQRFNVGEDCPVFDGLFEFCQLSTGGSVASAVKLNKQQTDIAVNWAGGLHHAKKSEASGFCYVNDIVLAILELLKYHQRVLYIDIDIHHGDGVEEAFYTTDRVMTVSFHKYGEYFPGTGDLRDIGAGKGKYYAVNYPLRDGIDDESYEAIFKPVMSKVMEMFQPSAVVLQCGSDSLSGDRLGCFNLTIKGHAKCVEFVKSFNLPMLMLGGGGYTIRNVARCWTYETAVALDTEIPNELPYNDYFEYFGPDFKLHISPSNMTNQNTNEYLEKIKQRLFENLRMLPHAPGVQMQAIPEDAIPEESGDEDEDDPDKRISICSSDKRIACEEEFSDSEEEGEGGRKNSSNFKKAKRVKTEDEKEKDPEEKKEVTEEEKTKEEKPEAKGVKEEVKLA
pIC50 [1],pIC50 [2],pIC50 [3],SMILES
7.17,7.36,4.71,O=C(N[C@@H](CCCCCCSSc1ccccn1)C(=O)NC1CCCCC1)OCc1ccccc1
7.15,7.34,4.68,O=C(N[C@@H](CCCCCCSSc1ccccn1)C(=O)Nc1ccccc1-c1ccccc1)OCc1ccccc1
7.19,7.39,4.81,O=C(N[C@@H](CCCCCCSSc1ccccn1)C(=O)OCc1ccc(-c2ccccc2)cc1)OCc1ccccc1
7.19,7.42,4.82,O=C(N[C@@H](CCCCCCSSc1ccccn1)C(=O)Nc1cccc2ccccc12)OCc1ccccc1
7.19,7.40,4.82,O=C(N[C@@H](CCCCCCSSc1ccccn1)C(=O)OCc1cccc2ccccc12)OCc1ccccc1
8.12,8.28,5.46,O=C(N[C@@H](CCCCCCSSc1ccccn1)C(=O)OCC1c2ccccc2-c2ccccc21)OCc1ccccc1
7.23,7.36,4.85,O=C(N[C@@H](CCCCCCSSc1ccccn1)C(=O)OCc1c2ccccc2cc2ccccc12)OCc1ccccc1
7.18,7.31,4.82,O=C(N[C@@H](CCCCCCSSc1ccccn1)C(=O)OCc1cccc([N+](=O)[O-])c1)OCc1ccccc1
7.15,7.33,4.74,O=C(N[C@@H](CCCCCCSSc1ccccn1)C(=O)Nc1ccc(-c2ccccc2)cc1)OCc1ccccc1
7.19,7.39,4.83,O=C(N[C@@H](CCCCCCSSc1ccccn1)C(=O)OCc1ccc2ccccc2c1)OCc1ccccc1
7.19,7.34,4.77,O=C(N[C@@H](CCCCCCSSc1ccccn1)C(=O)OCc1ccc([N+](=O)[O-])cc1)OCc1ccccc1
7.17,7.32,4.76,O=C(N[C@@H](CCCCCCSSc1ccccn1)C(=O)NC1c2ccccc2-c2ccccc21)OCc1ccccc1
8.29,8.41,5.49,O=C(N[C@@H](CCCCCCSSc1ccccn1)C(=O)Nc1nc(-c2ccccc2)cs1)OCc1ccccc1
–,–,5.77,CC(/C=C/C(=O)NO)=C\[C@@H](C)C(=O)c1ccc(N(C)C)cc1 [TRICHOSTATIN]
